The viability is a read-out of living cells in per cent, often relative to untreated cells. As a reminder, the CC50 is the concentration giving 50% cytotoxicity.

Here are results for 80 molecules from PubChem BioAssay AID602414 (Southern Research Specialized Biocontainment Screening …, 2012).

Values joined by “and” are separate entries in the source; they are usually repeats but may differ in a detail not shown here. Equal values may be shown once. Active and inactive are the calls of the source.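 The calls were made as follows: active = viability under 80% at some tested dose in each replicate, a sign of cell toxicity; inconclusive = meets the active limit in only one replicate; inactive = the rest.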

System in one assay: not listed separately
The assay can be described thus: 5637 bladder carcinoma cell viability loss – set 5, cytotoxicity control for bacterial capsule biogenesis inhibitor project, dose response (AID 602414). The conditions noted are these: Bladder 5637 cells viability, CellTiter-Glo, 72 h; at 150 µM (top of the series). The procedure, abridged:
(§1)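 Material – bladder carcinoma 5637 cells · Times – 72 h exposure · Signal – CellTiter-Glo luminescence · Measure – percent viability versus mean cell-only control, CC50 from curve fit · Controls – Hyamine positive control, untreated cell control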
Take `O=C(Nc1nc2ccc(Br)cc2s1)c1cc(Br)c(Br)s1`: the viability was 110% (inactive).

Still in this assay, the particulars now being: Bladder 5637 cells viability, CellTiter-Glo, 72 h; at 300 µM (top of the series).
Consider `O=C(Nc1ccc2ncsc2c1)c1ccncc1`, for which the viability was 119% (inactive).

The subject of another assay is Bladder 5637 cells viability, CellTiter-Glo, 72 h. The description is as above.
Conditions: not given
The procedure, abridged: as §1
For `CC(C)(C)c1ccc(-c2cc(NC(=O)c3c(F)cccc3F)c(C(=O)O)s2)cc1`, the CC50 is 35.1 µM.
Still for that read-out and setting: in the case of `COc1ccc(-c2cc(NC(=O)c3cccc(F)c3)c(C(=O)O)s2)cc1` it was 44.8 µM.
Same read-out and setting: in the case of `CCOc1ccc(-c2cc(NC(=O)c3c(F)cccc3C(F)(F)F)c(C(=O)O)s2)cc1` it was 62 µM.
Same read-out and setting: then `O=C(Nc1cc(-c2ccc(OCCCC(F)(F)F)cc2)sc1C(=O)O)c1ccc(Br)o1`, with 38.7 µM; and `CC(C)(C)c1ccc(-c2cc(NC(=O)c3cc4ccccc4o3)c(C(=O)O)s2)cc1`, with 34.5 µM.
Take `COc1cccc2sc(NC(=O)c3ccc(Br)s3)nc12`: the CC50 was 24.4 µM.
Same read-out and setting: then `O=C(O)c1sc(-c2ccc(OCCCC(F)(F)F)cc2)cc1NC(=O)c1c(F)cccc1F`, with 241 µM; and `O=C(O)c1sc(-c2ccc(OCCC(F)(F)F)cc2)cc1NC(=O)c1c(F)cccc1F`, with 68.4 µM.
Same read-out and setting: in the case of `CCCCOc1ccc(-c2cc(NC(=O)c3c(F)cc(F)cc3F)c(C(=O)O)s2)cc1` it was 56.2 µM; in that of `O=C(O)c1sc(-c2ccc(OCCCC(F)(F)F)cc2)cc1NC(=O)c1c(F)cc(F)cc1F`, 54.7 µM.
Same read-out and setting: in the case of `O=C(O)c1sc(-c2ccc(OCC(F)(F)F)cc2)cc1NC(=O)c1c(F)cccc1F` it was 75.2 µM; in that of `Cc1ccc(-c2cc(NC(=O)c3cccc(F)c3)c(C(=O)O)s2)cc1`, 43.9 µM; in that of `O=C(Nc1cc(-c2ccccc2)sc1C(=O)O)c1cccs1`, 34.7 µM.
Regarding `O=C(Nc1cc(-c2ccc(C(F)(F)F)cc2)sc1C(=O)O)c1cc2ccccc2o1`, the CC50 is 72.1 µM.
The same measure, in the same setting: then `COc1ccc(-c2cc(NC(=O)c3ccc(Br)o3)c(C(=O)O)s2)cc1`, with 50.5 µM.
On the same count and under the same terms, in the case of `CCOc1ccc(-c2cc(NC(=O)c3c(F)cccc3F)c(C(=O)O)s2)cc1` it was 42.1 µM and 51.6 µM; in that of `O=C(O)c1sc(-c2ccc(C(F)(F)F)cc2)cc1NS(=O)(=O)c1ccc(Br)s1`, 45.2 µM.
On the same count and under the same terms, then `O=C(Nc1cc(-c2ccc(OCCC(F)(F)F)cc2)sc1C(=O)O)c1ccc(Br)o1`, with 41.7 µM; and `CC(C)(C)c1ccc(-c2cc(NC(=O)c3ccc(Br)s3)c(C(=O)O)s2)cc1`, with 20.5 µM.
For the molecule `CC(C)c1ccc(-c2cc(NC(=O)c3c(F)cccc3F)c(C(=O)O)s2)cc1`, the CC50 is 32.4 µM.
With `CCOc1ccc(-c2cc(NC(=O)c3cc4ccccc4o3)c(C(=O)O)s2)cc1`, the CC50 was 193 µM.
On the same count and under the same terms, in the case of `CCCCOc1ccc(-c2cc(NC(=O)c3ccc(Br)o3)c(C(=O)O)s2)cc1` it was 43.4 µM.
Turning to `CCCCOc1ccc(-c2cc(NC(=O)c3cc(Br)c(Br)o3)c(C(=O)O)s2)cc1`, the CC50 is 31.7 µM.
On the same count and under the same terms, in the case of `CCOc1ccc(-c2cc(NC(=O)c3ccc(Br)o3)c(C(=O)O)s2)cc1` it was 58.4 µM; in that of `[N-]=[N+]=NCCOc1ccc(-c2cc(NC(=O)c3c(F)cccc3F)c(C(=O)O)s2)cc1`, 273 µM; in that of `O=C(Nc1cc(-c2ccc(OCCCC(F)(F)F)cc2)sc1C(=O)O)c1cc(Br)c(Br)o1`, 26.6 µM and 251 µM.
Consider `CN(C(=O)c1ccc2ncsc2c1)c1ccccc1`, for which the cytotoxic concentration (CC50) was 267 µM.
Take `Cc1ccc(-c2cc(NC(=O)c3ccc(Br)o3)c(C(=O)O)s2)cc1`: the CC50 was 50.7 µM.
Still for that read-out and setting: then `O=C(Nc1ccncc1F)c1ccc2ncsc2c1`, with 229 µM; and `CCOc1ccc(-c2cc(NC(=O)c3ccc(OC)c(OC)c3)c(C(=O)O)s2)cc1`, with 61.8 µM.
Turning to `O=C(Nc1ncccc1O)c1ccc2ncsc2c1`, the CC50 is 159 µM.
Still for that read-out and setting: then `O=C(Nc1cc(-c2ccc(OC(F)(F)F)cc2)sc1C(=O)O)c1cccc(F)c1`, with 52.1 µM; and `O=C(NCc1cc([N+](=O)[O-])ccc1O)c1cccnc1Sc1ccccc1Cl`, with 51.9 µM.
Still for that read-out and setting: in the case of `CCOc1ccc2nc(NC(=O)c3ccc(Br)s3)sc2c1` it was 91.2 µM.
As for `O=C(Nc1ccnc(Br)c1)c1ccc2ncsc2c1`, the CC50 was 136 µM.
The same measure, in the same setting: then `O=S(=O)(Nc1nc2ccc(OC(F)(F)F)cc2s1)c1ccc(Br)s1`, with 65.9 µM; and `O=C(O)c1sc(-c2ccc(OCC(F)(F)F)cc2)cc1NC(=O)c1c(F)cc(F)cc1F`, with 161 µM; and `O=S(=O)(Nc1nc2ccc(F)cc2s1)c1ccc(Br)s1`, with 135 µM.
With `CCCc1ccc(-c2cc(NC(=O)c3c(F)cccc3F)c(C(=O)O)s2)cc1`, the CC50 was 54.9 µM.
Still for that read-out and setting: in the case of `Cc1ccc(-c2cc(NC(=O)c3cc4ccccc4o3)c(C(=O)O)s2)cc1` it was 94.6 µM; in that of `CC(C)c1ccc(-c2cc(NC(=O)c3cc4ccccc4o3)c(C(=O)O)s2)cc1`, 47.2 µM.
As for `COc1ccc2nc(NC(=O)c3cccs3)sc2c1`, the CC50 is 29.3 µM.
On the same count and under the same terms, in the case of `O=C(Nc1ccnc(Cl)c1)c1ccc2ncsc2c1` it was 38.8 µM; in that of `O=C(Nc1cc(-c2ccc(C(F)(F)F)cc2)sc1C(=O)O)c1ccc(Br)o1`, 47.5 µM; in that of `CCCc1ccc(-c2cc(NC(=O)c3cc(Br)c(Br)o3)c(C(=O)O)s2)cc1`, 41 µM.
The same measure, in the same setting: then `O=C(ONc1ccc(N=NC(=O)c2ccccc2O)cc1)c1ccccc1`, with 12.8 µM.
For `O=C(O)c1sc(-c2ccc(C(F)(F)F)cc2)cc1NC(=O)c1c(F)cccc1F`, the CC50 is 44.8 µM.
Same read-out and setting: then `O=C(Nc1ccnc(F)c1)c1ccc2ncsc2c1`, with 119 µM; and `COc1ccc2nc(NC(=O)c3ccco3)sc2c1`, with 66.7 µM; and `O=C(O)c1sc(-c2ccc(OCCC(F)(F)F)cc2)cc1NC(=O)c1c(F)cc(F)cc1F`, with 63.6 µM.
The same measure, in the same setting: in the case of `Cc1ccc(-c2cc(NC(=O)c3ccc(Br)s3)c(C(=O)O)s2)cc1` it was 66 µM.
Same read-out and setting: then `CCCOc1ccc(-c2cc(NC(=O)c3c(F)cc(F)cc3F)c(C(=O)O)s2)cc1`, with 85.6 µM; and `CCOc1ccc(-c2cc(NC(=O)c3cccc(Cl)c3)c(C(=O)O)s2)cc1`, with 43.6 µM.
Consider `CC(C)c1ccc(-c2cc(NC(=O)c3cccc(F)c3)c(C(=O)O)s2)cc1`, for which the CC50 is 37.5 µM.
Regarding `CC(C)(C)c1ccc(-c2cc(NC(=O)c3cccc(F)c3)c(C(=O)O)s2)cc1`, the CC50 is 21.1 µM.
With `O=C(Nc1cc(-c2ccccc2)sc1C(=O)O)c1ccc(Br)o1`, the CC50 is 53.3 µM.
The same measure, in the same setting: then `CCCc1ccc(-c2cc(NC(=O)c3c(F)cc(F)cc3F)c(C(=O)O)s2)cc1`, with 69.9 µM; and `O=C(Nc1cc(-c2ccc(OC(F)(F)F)cc2)sc1C(=O)O)c1cc2ccccc2o1`, with 40.6 µM; and `CCCc1ccc(-c2cc(NC(=O)c3ccc(Br)o3)c(C(=O)O)s2)cc1`, with 46.4 µM.
On the same count and under the same terms, then `O=C(Nc1cc(-c2ccc(C(F)(F)F)cc2)sc1C(=O)O)c1cccc(F)c1`, with 35.1 µM.
The same measure, in the same setting: then `CC(C)c1ccc(-c2cc(NC(=O)c3ccc(Br)s3)c(C(=O)O)s2)cc1`, with 33.1 µM.
`O=C(Nc1cc(-c2ccccc2)sc1C(=O)O)c1cccc(Cl)c1`: the CC50 was 35 µM.
For the molecule `O=C(Nc1cc(-c2ccc(OCC(F)(F)F)cc2)sc1C(=O)O)c1ccc(Br)o1`, the CC50 was 50 µM.
Same read-out and setting: in the case of `CCCCOc1ccc(-c2cc(NC(=O)c3c(F)cccc3F)c(C(=O)O)s2)cc1` it was 42.6 µM; in that of `CC(C)c1ccc(-c2cc(NC(=O)c3ccc(Br)o3)c(C(=O)O)s2)cc1`, 50.4 µM.
The same measure, in the same setting: then `Cc1ccc(-c2cc(NC(=O)c3c(F)cccc3F)c(C(=O)O)s2)cc1`, with 57.3 µM; and `O=C(Nc1cc(-c2ccccc2)sc1C(=O)O)c1ccc2c(c1)OCCO2`, with 121 µM.
Still for that read-out and setting: in the case of `COc1ccc(-c2cc(NC(=O)c3c(F)cccc3F)c(C(=O)O)s2)cc1` it was 53.3 µM; in that of `COc1cccc2sc(NCc3ccc(Br)s3)nc12`, 165 µM.
Regarding `CCOc1ccc(-c2cc(NC(=O)c3ccc(Br)s3)c(C(=O)O)s2)cc1`, the CC50 was 49.7 µM.
On the same count and under the same terms, in the case of `O=C(O)c1sc(-c2ccc(OC(F)(F)F)cc2)cc1NC(=O)c1c(F)cccc1F` it was 51 µM.
On the same count and under the same terms, then `COc1ccc(-c2cc(NC(=O)c3cc4ccccc4o3)c(C(=O)O)s2)cc1`, with 284 µM.
On the same count and under the same terms, then `CCOc1ccc(-c2cc(NC(=O)c3c(F)cc(F)cc3F)c(C(=O)O)s2)cc1`, with 76.6 µM; and `O=C(Nc1cc(-c2ccc(OC(F)(F)F)cc2)sc1C(=O)O)c1ccc(Br)o1`, with 33.6 µM; and `Cc1ccc(-c2cc(NS(=O)(=O)c3ccc(Br)s3)cs2)cc1`, with 94 µM.
For `O=C(Nc1cc(-c2ccc(C(F)(F)F)cc2)sc1C(=O)O)c1ccc(Br)s1`, the CC50 is 38.5 µM.
Same read-out and setting: in the case of `CCOc1ccc(-c2cc(NC(=O)c3cccc(F)c3)c(C(=O)O)s2)cc1` it was 55.6 µM.
On the same count and under the same terms, then `O=C(Nc1ccncc1)c1ccc2ncsc2c1`, with 178 µM and 244 µM.
